Data as given in paper PMC7502533 (ACS chemical biology, 2020).

Experiments:
TFEB = TFEB nuclear accumulation; assay type: cell-based; settings: for nuclear translocation of TFEB: percentage of cells displaying TFEB nuclear accumulation, biological duplicates
Outline: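 HeLa and Neuro-2a cells were treated with the CPP combined with an endosome-priming small molecule, or with LLOME. TFEB localization was then followed over time until the protein returned to a cytoplasmic distribution.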

Neuro-2a and HeLa = experiment: Recovery of LysoTracker Green staining; assay type: cell-based; settings: cell line not specified; biological triplicates
Outline: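 HeLa and Neuro-2a cells were exposed to the delivery agent, or LLOME as the reference, then washed. LysoTracker was added at increasing intervals after washing, and lysosomal staining was followed over time to find when it returned to the untreated level.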

[1] = test system: Neuro-2a and HeLa cell lines; experiment: Endocytic uptake of AF488-labelled probes by flow cytometry; assay type: cell-based; settings: AF488-H1 added after reagent treatment, biological duplicates
Galectin-3 (Gal3) = experiment: Gal3 recruitment to damaged endosomes; assay type: cell-based
Chmp1b = Chmp1b recruitment to damaged endosomes; assay type: cell-based
[2] = cells incubated with reagent, washed and imaged, biological duplicates

**Q.** `CO/C1=C\C(C)=C\[C@@H](C)[C@@H](O)[C@@H](C)C/C(C)=C/C=C/[C@H](OC)[C@@H]([C@@H](C)[C@@H](O)[C@H](C)[C@@]2(O)C[C@@H](O)[C@H](C)[C@@H](C(C)C)O2)OC1=O` [bafilomycin] was tested. Which “nuclear translocation of TFEB” value (TFEB) did it give?
**A.** positive control

**Q.** Which results are given for `COC(=O)[C@H](CC(C)C)NC(=O)[C@@H](N)CC(C)C` [LLOME, L-leucyl-L-leucine methyl ester]?
**A.** recovery time of LysoTracker staining (Neuro-2a and HeLa): 8 h; additional time to return to a cytoplasmic TFEB distribution (TFEB; after the initial 3h, biological triplicates): 9 h; time TFEB nuclear accumulation is steady or rising after treatment (TFEB; biological triplicates): 3 h; nuclear translocation of TFEB (TFEB): triggered the nuclear translocation of TFEB; uptake of H1 [1]: stimulated; toxicity to cells of cell penetration (cells): delayed loss of viability; Gal3 recruitment (Galectin-3 (Gal3); Neuro-2a): did not trigger; Gal3 distribution / puncta (Galectin-3 (Gal3); [2]): trigger the recruitment of Chmp1b and Gal3; Chmp1b recruitment (Chmp1b; Neuro-2a): did not trigger; number of Chmp1b puncta (Chmp1b; [2]): trigger the recruitment of Chmp1b and Gal3
